Hits are enriched below; roughly 1.8% of the tested compounds scored in any of these assays.
Ins promoter up – MIN6 insulin promoter up-regulation | z-score at 5 µM | 190,000 compounds, 0.3% hits | MIN6 insulin promoter-GFP reporter, high-content imaging; active compounds read high;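 active = z-score above 3 at 5 µM with at least 500 cells counted in the well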
TNAP act hiacc – increases human TNAP activity under high phosphate acceptor concentration | P05186 | purified TNAP, CDP-star luminescence, 1 M DEA, 30 min; active compounds read high; 0 = EDTA background, 1 = DMSO-only activity | activation factor at 20 µM | 200,000 tested, under 10 active | AID 1136;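 active = activation factor at least 2 at 20 µM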
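system = human TNAP | amount = enzyme diluted 1/800 final | reagent = 100 µM CDP-star substrate | signal = luminescent substrate turnover signal | dosing = one dose, 20 µM | benchmarks = EDTA negative control, DMSO positive control | measure = activation factor | timing = 30 min reaction, room temperature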
p47phox inh – inhibitors of human p47phox binding | P14598 | p47phox/p22phox peptide binding, fluorescence polarization, 2 h | inhibition, % at 24.7 µM | 220,000 compounds, 0.53% hits | AID 1274;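 active = inhibition above about 30%, limit read from the data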
Target sequence (P14598 whole entry, looked up): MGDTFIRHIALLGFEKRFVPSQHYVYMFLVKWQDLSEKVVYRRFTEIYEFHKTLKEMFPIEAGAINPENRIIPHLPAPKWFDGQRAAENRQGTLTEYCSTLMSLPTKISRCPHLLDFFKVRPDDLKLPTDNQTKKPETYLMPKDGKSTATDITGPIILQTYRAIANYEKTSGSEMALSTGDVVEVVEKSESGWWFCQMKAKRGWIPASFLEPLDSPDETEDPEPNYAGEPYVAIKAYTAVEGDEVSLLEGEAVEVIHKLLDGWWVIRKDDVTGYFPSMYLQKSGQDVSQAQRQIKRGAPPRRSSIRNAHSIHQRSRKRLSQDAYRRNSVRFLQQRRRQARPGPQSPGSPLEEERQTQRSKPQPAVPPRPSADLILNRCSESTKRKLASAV
TNAP inh hi DEA – blocks human TNAP under high phosphate acceptor concentration. inhibition, % at 20 µM. AID 1135. 200,000 compounds, 0.03% hits. purified TNAP, CDP-star luminescence, 1 M DEA;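 active = over 50% inhibition of tissue-nonspecific alkaline phosphatase at 20 µM in the single-dose screen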
TNAP inh no acc – inhibitors of human TNAP without phosphate acceptor | P05186 | purified TNAP, CDP-star luminescence, 30 min | inhibition, % at 20 µM | 200,000 compounds, 0.26% hits;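 active = tissue-nonspecific alkaline phosphatase inhibition above about 50% at 20 µM in the single-dose screen, limit read from the data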
Autophagy mod – autophagy modulation, high-content screen. MEF GFP-LC3 puncta imaging; test concentration mostly 10 µM. calls only at 10 µM (by protocol). 190,000 compounds, 0.98% hits;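 active = percentage of spot-positive cells more than 3 SD above its plate mean, without a fluorescence outlier flag or 80% toxicity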
Each line names hits and unclear results; the compound was inactive in the other large screens.

Cc1ccc2nc(NCc3ccccc3)[nH]c2c1	Autophagy mod active
CCOC(=O)c1c(C)[nH]c(C(=O)OCC(=O)Nc2cc(C)c(Cl)cc2OC)c1C	Autophagy mod active
Cc1ccc(S(=O)(=O)Oc2ccc(C(c3c(C)[nH][nH]c3=O)c3c(C)[nH][nH]c3=O)cc2)cc1	TNAP inh hi DEA 60.7
CCOc1cc(C(c2c(C)[nH][nH]c2=O)c2c(C)[nH][nH]c2=O)ccc1OS(=O)(=O)c1ccccc1	TNAP inh hi DEA 61.6
COc1ccc(-n2c(O)c(C=Nc3ccccc3)c3ccccc3c2=O)cc1	Autophagy mod active
Cc1ccc(-n2ncc3c(N4CCCC4)ncnc32)c(C)c1	none (no result: Ins promoter up)
NC1=C(O)C(=O)C(c2ccccc2)O1 (stereo unspecified)	none (no result: TNAP act hiacc, TNAP inh hi DEA, TNAP inh no acc, Autophagy mod)
CC(C)(O)C#Cc1ccc(C(=O)NCc2ccccc2)s1	none (no result: Ins promoter up, TNAP act hiacc, p47phox inh, TNAP inh hi DEA, TNAP inh no acc)
Cc1nonc1C(=O)N/N=C/c1ccc(O)cc1O	none
Cc1ccc(C(=O)ON=C2CCN(S(=O)(=O)c3ccccc3)CC2)cc1	none (no result: Ins promoter up)
O=C(Nc1ccccc1C(=O)N1CCCCC1)NC1CCCCC1	none
C#CCn1cc(C=C2C(=O)c3ccccc3C2=O)c2ccccc21	p47phox inh 81
COc1ccc(C2C(C(=O)NCc3ccccn3)CCC(=O)N2c2cc(OC)c(OC)c(OC)c2)cc1 (stereo unspecified)	none
Cc1cc(C(=O)CSc2n[nH]c(-c3ccccc3F)n2)c(C)n1Cc1cccs1	TNAP inh no acc 91
Cc1ccccc1OCCOc1ccccc1C=C(C#N)C#N	none (no result: Ins promoter up)
Cn1c(=O)c2c(nc(NCc3ccccc3)n2CCCc2ccccc2)n(C)c1=O	none
CN1CCN(CCCNC(=O)c2ccc(/C=C3\Sc4ccccc4N(Cc4ccc(F)cc4)C3=O)cc2)CC1	p47phox inh 87 (no result: Ins promoter up)
CC(C)c1cc(C(=O)N/N=C/c2ccco2)n[nH]1	TNAP inh no acc 61
CCOc1ccc(Cn2c3ccc(OC)cc3c3nc4ccccc4nc32)cc1OC	Autophagy mod active
CCOC(=O)c1c(-c2ccccc2)oc2cc(CN(C)C)c(O)c(CN(C)C)c12	Autophagy mod active (no result: Ins promoter up, TNAP act hiacc, p47phox inh, TNAP inh hi DEA, TNAP inh no acc)
O=C(CSc1cccc[n+]1[O-])Nc1cc2c(cc1Cl)C(=O)c1ccccc1C2=O	p47phox inh 33
COc1ccc(C(=O)N2CC3(C)CC2CC(C)(C)C3)cc1 (stereo unspecified)	p47phox inh 56
COc1cccc(-c2nc(-c3ccc4c(c3)NC(=O)CO4)cs2)c1	none (no result: Ins promoter up)
Cc1ccc(N2C(=O)C3C4CC(=O)C(c5ccccc54)C3C2=O)cc1C (stereo unspecified)	none
CC(C)NC(=O)CC1C(=O)N(Cc2ccccc2)C(C)c2nc3ccccc3n21 (stereo unspecified)	none (no result: Ins promoter up)
Cc1ccc(S(=O)(=O)N2CCOCC2)cc1NC(=O)COC(=O)c1cc(=O)c2ccccc2o1	Autophagy mod active
COc1cccc(-c2nnc3sc(-c4ccccc4)nn23)c1	none
Cc1nc2c3cnn(-c4ccc(C)c(C)c4)c3ncn2n1	TNAP inh no acc 81 (no result: p47phox inh)
Cc1ncc(CO)c(/C=N/NC(=O)c2ccc(Br)cc2)c1O	none
CC(C)c1nc(CN(C)C(=O)N[C@H](C(=O)N[C@@H](Cc2ccccc2)C[C@H](O)[C@H](Cc2ccccc2)NC(=O)OCc2cncs2)C(C)C)cs1	none (no result: Autophagy mod)
COc1ccccc1N1CCN(C(=O)CN(C)S(=O)(=O)c2cc(C)ccc2OC)CC1	none
COc1cc(SC)ccc1C(=O)NCc1ccccc1	p47phox inh 77
Cc1ccc(NC(=O)c2cc(N3C(=O)CCC3=O)ccc2N2CCCCC2)cc1	none
COc1ccc(C2C(C#N)=C(N)N3C(=C2C#N)Sc2ccccc23)cc1 (stereo unspecified)	Autophagy mod active
CCOC(=O)C1(Cc2ccc(Cl)cc2)CCN(C(=O)c2ccoc2)CC1	none
C(=N\Nc1nc(Nc2ccccc2)nc(N2CCCCC2)n1)/c1ccco1	p47phox inh 135
O=C(O)C1CCC(=O)N1C(=O)OCc1ccccc1 (stereo unspecified)	none (no result: TNAP act hiacc, TNAP inh hi DEA, TNAP inh no acc, Autophagy mod)
COc1ccc2cc3cc(C(=O)Nc4cc(OC)c(OC)c(OC)c4)oc3nc2c1	none
COc1cc2nc(CN3CCN(C(c4ccccc4)c4ccccc4)CC3)[nH]c(=O)c2cc1OC	p47phox inh 63 (no result: TNAP act hiacc, TNAP inh hi DEA, TNAP inh no acc, Autophagy mod)
CN(C)CCOc1nc(-c2ccccc2)nc2c1oc1ccccc12	Autophagy mod active
CCN1CC(CN(C)Cc2cn(-c3cccc(C)c3)nc2-c2cccc(F)c2)CC1=O (stereo unspecified)	none
O=C(Nc1ccc(Cc2ccncc2)cc1)c1cccc([N+](=O)[O-])c1	none (no result: Ins promoter up)
COc1ccc(-c2oc3ncnc(NCCCN4CCOCC4)c3c2-c2ccc(OC)cc2)cc1	none

Bioassay records: PubChem BioAssay, several laboratories
